PKD1 kinase inh: inhibitors of human PKD1 kinase | PKD1 kinase fluorescence polarization assay | actives 0.056% (n = 200,000) | inhibition, % (test concentration not listed) | Q15139
Target sequence (Q15139 whole entry, looked up): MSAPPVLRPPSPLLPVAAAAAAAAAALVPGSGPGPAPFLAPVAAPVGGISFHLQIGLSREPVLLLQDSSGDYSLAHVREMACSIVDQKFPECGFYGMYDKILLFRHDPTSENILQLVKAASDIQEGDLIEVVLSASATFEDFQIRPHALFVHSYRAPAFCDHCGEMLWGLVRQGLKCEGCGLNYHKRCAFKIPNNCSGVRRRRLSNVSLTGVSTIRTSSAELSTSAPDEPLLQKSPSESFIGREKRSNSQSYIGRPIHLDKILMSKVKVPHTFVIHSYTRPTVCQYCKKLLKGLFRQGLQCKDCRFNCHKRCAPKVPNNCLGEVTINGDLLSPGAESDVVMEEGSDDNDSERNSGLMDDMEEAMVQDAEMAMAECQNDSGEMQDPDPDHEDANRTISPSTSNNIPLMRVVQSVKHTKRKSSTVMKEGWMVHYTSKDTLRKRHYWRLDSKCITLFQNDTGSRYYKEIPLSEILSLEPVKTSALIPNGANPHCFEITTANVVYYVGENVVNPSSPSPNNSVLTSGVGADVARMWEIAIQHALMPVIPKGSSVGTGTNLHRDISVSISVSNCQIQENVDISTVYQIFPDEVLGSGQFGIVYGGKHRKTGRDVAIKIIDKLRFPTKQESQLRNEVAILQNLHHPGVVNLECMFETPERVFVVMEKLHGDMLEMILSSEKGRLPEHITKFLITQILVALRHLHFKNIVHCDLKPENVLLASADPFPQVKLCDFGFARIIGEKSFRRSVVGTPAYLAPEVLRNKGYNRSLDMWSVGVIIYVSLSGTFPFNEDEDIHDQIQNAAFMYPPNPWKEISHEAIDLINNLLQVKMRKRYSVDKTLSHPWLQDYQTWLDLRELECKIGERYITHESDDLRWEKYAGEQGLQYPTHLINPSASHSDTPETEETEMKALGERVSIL
CHOP inhibitor: inhibitors of CHOP induction in ER stress response | CHO-K1 CHOP-promoter luciferase, tunicamycin-induced, 15-18 h | inhibition, % at 10 µM | actives 3.8% (n = 220,000);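 active means compounds that reduced the stress-induced luciferase reporter signal by more than about 70% of percent inhibition, limit read from the data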;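 further: 0% = tunicamycin plus vehicle and 100% = wells without tunicamycin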
Rad51 HR inh: blocks human Rad51 in homologous recombination | AID 1385 | Q06609 | actives 0.085% (n = 200,000) | hRad51 DNA strand exchange, fluorescence dequenching | inhibition, % at 10 µM;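 active means inhibition above 40% at the single screening dose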;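 further: 0% = DMSO control wells and 100% = blanks with heterologous ssDNA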
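material = hRad51 filaments on single-stranded DNA | timing = filaments 15 min 37 °C, then compound 30 min | signal = FRET fluorescence dequenching, excitation 485 nm, emission 520 nm | benchmarks = control wells and blank wells on each plate | evaluation = percent inhibition relative to plate controls and blanks | compound = 10 µM final, single point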
Lmaj promast: inhibitors of Leishmania major promastigote growth; Leishmania major promastigotes, resazurin fluorescence viability; inhibition, % at 10 µM; actives 9% (n = 200,000);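 further: promastigotes grown with compound for 44 hours at 28 °C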
Arbovirus anti: antivirals against arbovirus infection; inhibition, % at 10 µM; actives 0.37% (n = 200,000); arbovirus infection cell-based antiviral screen; in the data active means inhibition above about 30%
Wee1 stabilizer: inhibitors of human Wee1 degradation. actives 1.2% (n = 220,000). HeLa Luc-Wee1K328M stability, luciferase luminescence; 100% = proteasome inhibitor MG132 effect. P30291. reporter increase, % at 5 µM;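 active means activation above the mean of all tested compounds plus 3 SD, set per screening run, cut at about 8.8% in these data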;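 further: cells exposed to compound for 20 h before luminescence read; 0% = DMSO alone and 100% = MG132 at 30 µM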
* marks the source's active call; other numbers are inactive results; . = no result shown. This is a sample that favours compounds with a hit; in the whole collection about 12% have one here. Unless noted, no stated cut-off is given here; in the data, active means inhibition above about 50%; inactive means the rest.

SMILES | PKD1 kinase inh | CHOP inhibitor | Rad51 HR inh | Lmaj promast | Arbovirus anti | Wee1 stabilizer
COc1cccc(NC(=O)Nc2ccc3nsnc3c2)c1 | -5 | 58 | 10 | 99* | -8 | 1
Cc1cc(NC(=O)CSc2ncccc2C(=O)O)no1 | 2 | 28 | 15 | -4 | 9 | -1
CC1CCC(C(C)C)C(=O)/C1=C/c1ccc(N)cc1 (stereo unspecified) | . | 17 | 1 | . | . | -1
Oc1[nH]c2ccccc2c1N=Nc1ccccc1F | -1 | 91* | -179 | 40 | -10 | 3
CNc1oc(-c2cccc3ccccc23)nc1C#N | -1 | 41 | -2 | -4 | 3 | -3
CCOc1ccc(CC(=O)Nc2ccc(-c3ccc4nnc(C)n4n3)cc2)cc1 | -4 | -5 | 12 | 12 | -9 | -1
Cc1ccc(/C=N/NC(=O)c2cccc(S(=O)(=O)N3CCOCC3)c2)o1 | -8 | 10 | 15 | -1 | 10 | 4
COc1ccc(OC)c(NC(=O)CSc2ncnc3c2cnn3-c2ccccc2Cl)c1 | -1 | 80* | -7 | 25 | 17 | 1
Fc1ccc(NC(=S)NC2CC3CCC(C2)N3Cc2ccco2)cc1 (stereo unspecified) | -6 | 6 | 12 | 82* | -1 | -4
O=C(CSc1nc2ncccc2[nH]1)Nc1ccc2c(c1)OCO2 | . | -13 | . | . | . | -4
CCN(CCCNC(=O)COc1cc(=O)n(C)c2ccccc12)c1ccccc1 | -6 | -18 | -6 | 65* | 0 | -2
C#CCNC(=O)C1=C[C@@H](C(C)(C)C)C[C@@H](OCc2ccc(CO)cc2)O1 | 8 | -5 | -4 | 98* | 12 | 0
CCn1ccnc1CN(C)Cc1cn(-c2ccc(C)cc2)nc1-c1ccc(F)cc1 | 3 | 75* | 13 | 100* | -22 | -1
O=c1[nH]c(-c2ccccc2Cl)nc2c1sc(=S)n2-c1ccccc1 | -3 | -11 | 4 | 2 | 16 | 4
CC(=O)Nc1ccc(-c2csc(NC(C)c3ccccc3)n2)cc1 (stereo unspecified) | -7 | 23 | -8 | 8 | -13 | -2
CCOC(=O)c1cc(C)n(Cc2ccc(OCC)c(OC)c2)c1C | -6 | 1 | -4 | 6 | 0 | 0
CC(=O)N=c1sc2c3ccccc3ccc2n1C | 3 | 4 | 0 | 63* | -5 | -1
Cc1cccc(NC(=O)C2CCCN2/C=C/C(=O)C(F)(F)F)c1C (stereo unspecified) | -7 | 0 | -15 | -3 | 3 | -4
CC(NC(=O)C(c1ccccc1)c1ccccc1)C(=O)O (stereo unspecified) | -6 | -10 | -12 | -5 | -1 | 1
O=c1[nH]ncc(N2CCN(Cc3ccccc3)CC2)c1Cl | 3 | 21 | 33 | -1 | -2 | 1
CCCCCc1cccnc1 | . | 7 | -4 | . | . | 2
COc1ccccc1N1CCN(c2ncc(C(=O)N3CCN(c4cccc(Cl)c4)CC3)c3ccccc23)CC1 | 2 | 86* | 6 | 62* | 9 | 0
FC(F)Sc1ccc(N=C2NN=C(c3ccc4c(c3)OCCO4)CS2)cc1 | -9 | 9 | -3 | 55* | -16 | -2
CCn1c(SCC(=O)Nc2ccccc2OC)nc2ccccc2c1=O | -4 | 45 | 1 | 5 | -1 | -1
COc1ccc2nc(NC(=O)C3CCN(S(=O)(=O)c4cccs4)CC3)sc2c1 | -2 | 41 | 4 | 43 | -9 | 2
SMILES | PKD1 kinase inh | CHOP inhibitor | Rad51 HR inh | Lmaj promast | Arbovirus anti | Wee1 stabilizer
CS(=O)(=O)N1CCN(CC2CC3C=CC2C3)CC1 (stereo unspecified) | 3 | 21 | -5 | 93* | -6 | -4
Cc1ccc(NS(=O)(=O)c2cc(OCC(N)=O)c(C)cc2Cl)cc1 | -19 | 12 | 7 | 79* | -4 | -1
O=S(=O)(NCc1ccc2c(c1)OCO2)c1cccc2cccnc12 | -8 | 4 | 6 | 92* | 4 | 3
Cc1ccccc1OCCSCc1nc2ccccc2[nH]1 | -2 | 27 | -10 | 12 | 66* | -1
CCc1nc(N2CCN(C(=O)c3ccco3)CC2)c2oc3ccccc3c2n1 | 5 | -49 | 3 | 83* | -32 | -1
C[C@@H](C[C@@H](O)[C@H](O)C(C)(C)O)[C@@H]1CC[C@]2(C)C3=CC[C@H]4C(C)(C)C(=O)CC[C@]4(C)[C@H]3CC[C@@]12C | -6 | 57 | -3 | 92* | -37 | -3

Screening data from PubChem.
